Values after ≈ are worked out from the molar mass of the structure shown. Values joined by “and” are separate entries in the source; they are usually repeats but may differ in a detail not shown here. Identical values can stand only once. Active and inactive are the calls of the source. The rule behind the calls is not given here.
What was measured:
Format in all cases: functional
Porphyromonas gingivalis [1] = assay: Antimicrobial activity against Porphyromonas gingivalis assessed as reduction in average number of microcolonies at 12.5 uM after 18 hrs
How it was run: (§1)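 Three-channel flow cell inoculated with 1 ml of exponential ATCC 33277 culture at 5 × 10^8 cells/ml, left 1 h, then fed 0.2 ml/min of 5×-diluted supplemented brain heart infusion. At 18 h, 1 ml of 12.5 or 125 μM compound in sterile water (water control) was injected per channel for 30 min, followed by a 10 min medium wash. BacLight in situ, CLSM (63×, 2 μm sections, 488/568 nm), five random images per replicate, COMSTAT analysis; mean ± SD of three biological replicates.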

Porphyromonas gingivalis [2] = assay: Antimicrobial activity against Porphyromonas gingivalis assessed as reduction in average number of microcolony area at 12.5 uM after 18 hrs; how it was run: as §1
Porphyromonas gingivalis [3] = assay: Antimicrobial activity against Porphyromonas gingivalis assessed as reduction in surface area of substratum occupied by cells at 12.5 uM after 18 hrs; design: scale not given: the % may be the effect or the level left; how it was run: as §1
Porphyromonas gingivalis [4] = assay: Antimicrobial activity against Porphyromonas gingivalis assessed as reduction in thickness of biofilm at 12.5 uM after 18 hrs; how it was run: as §1
Porphyromonas gingivalis [5] = assay: Antimicrobial activity against Porphyromonas gingivalis assessed as reduction in biovolume at 12.5 uM after 18 hrs; how it was run: as §1
Porphyromonas gingivalis [6] = assay: Antimicrobial activity against Porphyromonas gingivalis assessed as surface area/biovolume ratio at 12.5 uM after 18 hrs; how it was run: as §1
Porphyromonas gingivalis [7] = assay: Antimicrobial activity against Porphyromonas gingivalis W50
How it was run: (§2)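 Planktonic growth of P. gingivalis ATCC 33277 (fimbriated) and W50 (afimbriated) in 96-well plates, starting inoculum ~5.0 × 10^7 CFU per well. MIC determined, and mean generation time measured with DMSO alone or with drug at 31.25 and 62.5 μM. MGT differences were tested at P < 0.05.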

Porphyromonas gingivalis [8] = assay: Antimicrobial activity against Porphyromonas gingivalis W50 assessed as mean generation time at 62.5 uM; how it was run: as §2
Porphyromonas gingivalis [9] = assay: Antimicrobial activity against Porphyromonas gingivalis W50 assessed as mean generation time at 31.25 uM; how it was run: as §2
Porphyromonas gingivalis [10] = assay: Antimicrobial activity against Porphyromonas gingivalis ATCC 33277 assessed as thickness of biofilm at 12.5 uM after 18 hrs by confocal laser scanning microscopy; how it was run: as §1
Porphyromonas gingivalis [11] = assay: Antimicrobial activity against Porphyromonas gingivalis ATCC 33277 assessed as mean generation time at 62.5 uM; how it was run: as §2
Porphyromonas gingivalis [12] = assay: Antimicrobial activity against Porphyromonas gingivalis ATCC 33277 assessed as reduction of biofilm formation at 0.1 uM after 24 hrs
How it was run: (§3)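 Static 96-well biofilm model with P. gingivalis ATCC 33277, grown 24 h with drug. Biofilm mass was quantified by crystal violet. Results are means of 12 replicates, compared with untreated and DMSO controls by one-way ANOVA with Scheffe multiple comparison.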

Porphyromonas gingivalis [13] = assay: Antimicrobial activity against Porphyromonas gingivalis ATCC 33277 assessed as reduction of biofilm formation after 24 hrs; how it was run: as §3
Porphyromonas gingivalis [14] = assay: Antimicrobial activity against Porphyromonas gingivalis ATCC 33277 assessed as thickness of biofilm at 125 uM after 18 hrs by confocal laser scanning microscopy; how it was run: as §1
Porphyromonas gingivalis [15] = assay: Antimicrobial activity against Porphyromonas gingivalis assessed as reduction in surface area of substratum occupied by cells at 125 uM after 18 hrs; design: scale not given: the % may be the effect or the level left; how it was run: as §1
Porphyromonas gingivalis [16] = assay: Antimicrobial activity against Porphyromonas gingivalis ATCC 33277 assessed as reduction of biofilm formation at 125 uM after 24 hrs; how it was run: as §3
Porphyromonas gingivalis [17] = assay: Antimicrobial activity against Porphyromonas gingivalis ATCC 33277; how it was run: as §2
Porphyromonas gingivalis [18] = assay: Antimicrobial activity against Porphyromonas gingivalis ATCC 33277 assessed as mean generation time at 31.25 uM; how it was run: as §2

**Q.** What does the source list for `Cc1ncc([N+](=O)[O-])n1CCO` [METRONIDAZOLE]?
**A.** Activity (Porphyromonas gingivalis [1]): 23.7 count; Activity (Porphyromonas gingivalis [2]): 102 µm2; Activity (Porphyromonas gingivalis [3]): 27.4%; Activity (Porphyromonas gingivalis [4]): 2.17 µm; Activity (Porphyromonas gingivalis [5]): 2.19 µm3/µm2; Activity (Porphyromonas gingivalis [6]): 1.63 µm2/µm3

**Q.** Which MIC (Porphyromonas gingivalis [7]) does the source give for `Cc1ccsc1/C=C/C1=NCCCN1C` [MORANTEL] here?
**A.** 2800 µM (≈ 617 µg/mL)

**Q.** What about the Activity (Porphyromonas gingivalis [8]) of the same compound?
**A.** 11.3 h

**Q.** What about the Activity (Porphyromonas gingivalis [9]) of the same compound?
**A.** 11 h

**Q.** `CN1CCCN=C1/C=C/c1cccc(O)c1` [OXANTEL] was tested. Which MIC (Porphyromonas gingivalis [7]) did it give?
**A.** 112 µM (≈ 24.2 µg/mL)

**Q.** And the Activity (Porphyromonas gingivalis [10])?
**A.** Active

**Q.** What about the Activity (Porphyromonas gingivalis [8]) of the same compound?
**A.** 23.8 h

**Q.** And the Activity (Porphyromonas gingivalis [11])?
**A.** 24 h

**Q.** And the Activity (Porphyromonas gingivalis [1])?
**A.** 18.3 count

**Q.** What about the Activity (Porphyromonas gingivalis [12]) of the same compound?
**A.** Active

**Q.** And the Activity (Porphyromonas gingivalis [2])?
**A.** 124 µm2

**Q.** And the Activity (Porphyromonas gingivalis [3])?
**A.** 33.2%

**Q.** What about the Activity (Porphyromonas gingivalis [13]) of the same compound?
**A.** Dose-dependent effect

**Q.** And the Activity (Porphyromonas gingivalis [14])?
**A.** Active

**Q.** And the Activity (Porphyromonas gingivalis [15])?
**A.** 23.8% and 27%

**Q.** And the Activity (Porphyromonas gingivalis [16])?
**A.** Active

**Q.** What about the Activity (Porphyromonas gingivalis [4]) of the same compound?
**A.** 0.83 µm

**Q.** What about the Activity (Porphyromonas gingivalis [5]) of the same compound?
**A.** 1.44 µm3/µm2

**Q.** What about the Activity (Porphyromonas gingivalis [9]) of the same compound?
**A.** 19.2 h

**Q.** And the MIC (Porphyromonas gingivalis [17])?
**A.** 125 µM (≈ 27 µg/mL)

**Q.** And the Activity (Porphyromonas gingivalis [18])?
**A.** 10 h

**Q.** What about the Activity (Porphyromonas gingivalis [6]) of the same compound?
**A.** 2.31 µm2/µm3

**Q.** `c1ccc2[nH]c(-c3cscn3)nc2c1` [THIABENDAZOLE] was tested. Which MIC (Porphyromonas gingivalis [7]) did it give?
**A.** > 3000 µM

**Q.** What about the Activity (Porphyromonas gingivalis [8]) of the same compound?
**A.** 6.2 h

**Q.** What about the Activity (Porphyromonas gingivalis [9]) of the same compound?
**A.** 6.8 h

Source: ChEMBL document CHEMBL1240384, “Inhibition of Porphyromonas gingivalis biofilm by oxantel” (2010)
